Laboratory results published in ChEMBL document CHEMBL3352168, “Potent, orally available, selective COX-2 inhibitors based on 2-imidazoline core” (Eur J Med Chem, 2014).

How the values were obtained:
[1] = target: T1, Prostaglandin G/H synthase 2 (Homo sapiens, UniProt P35354); assay: Inhibition of human recombinant COX2 using fluorometric substrate by fluorescent inhibitor screening assay
T1 sequence (P35354 whole entry): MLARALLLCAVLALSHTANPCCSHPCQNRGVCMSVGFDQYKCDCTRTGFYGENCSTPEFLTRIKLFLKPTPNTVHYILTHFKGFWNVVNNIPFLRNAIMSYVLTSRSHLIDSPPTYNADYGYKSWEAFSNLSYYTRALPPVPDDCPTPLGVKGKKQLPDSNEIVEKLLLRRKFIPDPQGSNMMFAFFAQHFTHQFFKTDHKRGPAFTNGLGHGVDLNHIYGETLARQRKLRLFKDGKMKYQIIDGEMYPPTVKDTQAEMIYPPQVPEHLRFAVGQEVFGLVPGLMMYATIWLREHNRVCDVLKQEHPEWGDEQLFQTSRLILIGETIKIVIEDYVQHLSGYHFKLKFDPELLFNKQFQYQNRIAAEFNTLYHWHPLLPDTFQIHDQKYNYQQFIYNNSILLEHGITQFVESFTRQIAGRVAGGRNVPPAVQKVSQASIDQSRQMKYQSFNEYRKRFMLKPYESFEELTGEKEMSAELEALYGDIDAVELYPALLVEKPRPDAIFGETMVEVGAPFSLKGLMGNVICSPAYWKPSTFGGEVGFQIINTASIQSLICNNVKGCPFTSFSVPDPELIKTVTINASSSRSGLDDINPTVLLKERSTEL
Outline: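 Human recombinant COX-2 in 100 mM Tris-HCl pH 8.0 with heme and ADHP fluorometric substrate; inhibitor added at final […] (units as printed) from DMSO stocks; reaction started with arachidonic acid, 2 min at room temperature. Resorufin fluorescence read at ex 535/em 590 nm; % inhibition vs no-inhibitor activity; IC50 from concentration–inhibition curve, triplicate determinations.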

[2] = target: T2, Prostaglandin G/H synthase 1 (Ovis aries) (UniProt P05979); assay: Inhibition of ovine COX1 using fluorometric substrate at 100 uM by fluorescent inhibitor screening assay
T2 sequence (whole entry): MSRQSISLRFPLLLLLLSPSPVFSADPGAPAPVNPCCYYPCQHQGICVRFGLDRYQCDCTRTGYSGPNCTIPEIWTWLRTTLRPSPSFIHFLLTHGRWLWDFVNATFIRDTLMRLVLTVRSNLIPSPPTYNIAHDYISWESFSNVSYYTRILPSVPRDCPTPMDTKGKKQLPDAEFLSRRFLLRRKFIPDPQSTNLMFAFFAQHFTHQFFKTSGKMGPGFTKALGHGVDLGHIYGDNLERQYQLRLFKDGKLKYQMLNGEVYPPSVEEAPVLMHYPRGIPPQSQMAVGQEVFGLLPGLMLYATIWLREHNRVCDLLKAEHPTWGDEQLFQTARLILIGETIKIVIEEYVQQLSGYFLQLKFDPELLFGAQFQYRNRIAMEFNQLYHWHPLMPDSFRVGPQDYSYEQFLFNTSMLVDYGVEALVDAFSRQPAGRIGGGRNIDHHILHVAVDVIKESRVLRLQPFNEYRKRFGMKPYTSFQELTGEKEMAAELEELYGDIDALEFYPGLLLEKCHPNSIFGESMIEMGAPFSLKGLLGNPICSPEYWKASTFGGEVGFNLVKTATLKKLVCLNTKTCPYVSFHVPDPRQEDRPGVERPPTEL

Plasma [3] = assay: Drug metabolism in C57Bl mouse plasma at 10 mg/kg, po; assay type: ADME, organism-based; set-up: dose 10 mg/kg, route oral; settings: in vivo
[4] = Clearance in C57Bl mouse plasma at 10 mg/kg, po; assay type: ADME, organism-based; set-up: dose 10 mg/kg, route oral
Outline: (§1)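 Male C57Bl mice, about 2 months old, 18.1–23.6 g, fasted overnight, dosed by oral gavage; 4 animals per group plus non-dosed control group; killed by cervical dislocation for blood and whole brain. Plasma precipitated with internal standard; brain homogenized in 67% methanol, centrifuged, spiked with internal standard; quantified by HPLC-MS against blank-brain calibration.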

Brain [5] = assay: Drug metabolism in C57Bl mouse brain at 10 mg/kg, po; assay type: ADME, organism-based; set-up: dose 10 mg/kg, route oral; settings: in vivo
[6] = Cmax in C57Bl mouse brain at 10 mg/kg, po; assay type: ADME, organism-based; set-up: dose 10 mg/kg, route oral; outline: as §1
Plasma [7] = assay: AUC (0 to infinity) in C57Bl mouse plasma assessed as aromatization metabolite at 10 mg/kg, po; assay type: ADME, organism-based; set-up: dose 10 mg/kg, route oral, time infinity; settings: in vivo
Brain [8] = assay: Half life in C57Bl mouse brain assessed as aromatization metabolite at 10 mg/kg, po; assay type: ADME, organism-based; set-up: dose 10 mg/kg, route oral; settings: in vivo
[9] = Tmax in C57Bl mouse brain at 10 mg/kg, po; assay type: ADME, organism-based; set-up: dose 10 mg/kg, route oral; outline: as §1
[10] = AUC (0 to infinity) in C57Bl mouse plasma at 10 mg/kg, po; assay type: ADME, organism-based; set-up: time infinity, dose 10 mg/kg, route oral; outline: as §1
Brain [11] = assay: Tmax in C57Bl mouse brain assessed as aromatization metabolite at 10 mg/kg, po; assay type: ADME, organism-based; set-up: dose 10 mg/kg, route oral; settings: in vivo
Brain [12] = assay: AUC (0 to 240 mins) in C57Bl mouse brain assessed as aromatization metabolite at 10 mg/kg, po; assay type: ADME, organism-based; set-up: time < 4 hr, dose 10 mg/kg, route oral; settings: in vivo, 4 h
Plasma [13] = assay: AUC (0 to 240 mins) in C57Bl mouse plasma assessed as aromatization metabolite at 10 mg/kg, po; assay type: ADME, organism-based; set-up: time < 4 hr, dose 10 mg/kg, route oral; settings: in vivo, 4 h
Brain [14] = assay: Cmax in C57Bl mouse brain assessed as aromatization metabolite at 10 mg/kg, po; assay type: ADME, organism-based; set-up: dose 10 mg/kg, route oral; settings: in vivo
[15] = AUC (0 to 240 mins) in C57Bl mouse brain at 10 mg/kg, po; assay type: ADME, organism-based; set-up: time < 4 hr, dose 10 mg/kg, route oral; outline: as §1
[16] = Tmax in C57Bl mouse plasma at 10 mg/kg, po; assay type: ADME, organism-based; set-up: dose 10 mg/kg, route oral; outline: as §1
Brain [17] = assay: AUC (0 to infinity) in C57Bl mouse brain assessed as aromatization metabolite at 10 mg/kg, po; assay type: ADME, organism-based; set-up: time infinity, dose 10 mg/kg, route oral; settings: in vivo
Plasma [18] = assay: Volume of distribution at steady state in C57Bl mouse plasma at 10 mg/kg, po; assay type: ADME, organism-based; set-up: dose 10 mg/kg, route oral; settings: in vivo; outline: as §1
Mus musculus = assay: Antiinflammatory activity in mouse assessed as reduction in carrageenan-induced inflamed paw volume at 3.7 mg/kg, ip relative to untreated control; assay type: functional; settings: route intraperitoneal
[19] = AUC (0 to 240 mins) in C57Bl mouse plasma at 10 mg/kg, po; assay type: ADME, organism-based; set-up: time < 4 hr, dose 10 mg/kg, route oral; outline: as §1
Plasma [20] = assay: Half life in C57Bl mouse plasma assessed as aromatization metabolite at 10 mg/kg, po; assay type: ADME, organism-based; set-up: dose 10 mg/kg, route oral; settings: in vivo
Plasma [21] = assay: Tmax in C57Bl mouse plasma assessed as aromatization metabolite at 10 mg/kg, po; assay type: ADME, organism-based; set-up: dose 10 mg/kg, route oral; settings: in vivo
[22] = Cmax in C57Bl mouse plasma at 10 mg/kg, po; assay type: ADME, organism-based; set-up: dose 10 mg/kg, route oral; outline: as §1
[23] = Half life in C57Bl mouse brain at 10 mg/kg, po; assay type: ADME, organism-based; set-up: dose 10 mg/kg, route oral; outline: as §1
[24] = AUC (0 to infinity) in C57Bl mouse brain at 10 mg/kg, po; assay type: ADME, organism-based; set-up: time infinity, dose 10 mg/kg, route oral; outline: as §1
Plasma [25] = assay: Cmax in C57Bl mouse plasma assessed as aromatization metabolite at 10 mg/kg, po; assay type: ADME, organism-based; set-up: dose 10 mg/kg, route oral; settings: in vivo
[26] = Half life in C57Bl mouse plasma at 10 mg/kg, po; assay type: ADME, organism-based; set-up: dose 10 mg/kg, route oral; outline: as §1

In the case of `COc1ccc(C2=NCCN2c2ccc(S(N)(=O)=O)cc2)cc1Cl`, the IC50 [1] is reported as 6.2 µM and the inhibition [2] is reported as 3%.

In the case of `COc1ccc(C2=NCCN2c2ccc(S(N)(=O)=O)cc2)cc1F`, the IC50 [1] is reported as 9.5 µM and the inhibition [2] is reported as -5.5%.

Molecule `CS(=O)(=O)c1ccc(N2CCN=C2c2ccc(Cl)c(Cl)c2)cc1` has an IC50 [1] of 2.1 µM and an inhibition [2] of 1.9%.

In the case of `CS(=O)(=O)c1ccc(N2CCN=C2c2ccc(F)c(F)c2)cc1`, the IC50 [1] is reported as > 10 µM and the inhibition [2] is reported as 9.2%.

In the case of `COc1cc(C2=NCCN2c2ccc(S(C)(=O)=O)cc2)ccc1F`, the IC50 [1] is reported as > 10 µM and the inhibition [2] is reported as -4.3%.

In the case of `CS(=O)(=O)c1ccc(N2CCN=C2c2ccc(F)cc2)cc1`, the IC50 [1] is reported as > 10 µM and the inhibition [2] is reported as 12.6%.

In the case of `NS(=O)(=O)c1ccc(N2CCN=C2c2ccc(Cl)c(Cl)c2)cc1`, the Drug metabolism (Plasma [3]) is reported as “metabolite_detected”, the CL/F [4] is reported as 13 mL/min/kg and the Drug metabolism (Brain [5]) is reported as “metabolite_detected”. It also gave a Cmax [6] of 267 ng/mL, an AUC (Plasma [7]) of 364739 ng·min/mL and a t1/2 (Brain [8]) of 1.87 h. For the same molecule, the Tmax [9] was 0.5 h, the AUC(0-inf) [10] was 12700 ng·h/mL and the Tmax (Brain [11]) was 2 h. It also gave an AUC (Brain [12]) of 5969 ng·min/mL, an AUC (Plasma [13]) of 145573 ng·min/mL and a Cmax (Brain [14]) of 33 ng/mL. It also gave an AUC(0-t) at 4 h [15] of 491 ng·h/mL, a Tmax [16] of 5 min and an AUC (Brain [17]) of 8533 ng·min/mL. The Vdss (Plasma [18]) was 1.22 L/kg, the inhibition in vivo at 3.7 mg/kg (Mus musculus) was 56% and the AUC(0-t) at 4 h [19] was 11700 ng·h/mL. The IC50 [1] was 0.3 µM, the t1/2 (Plasma [20]) was 4.65 h and the Tmax (Plasma [21]) was 2 h. The Cmax [22] was 6140 ng/mL, the inhibition [2] was 8.7% and the half-life [23] was 0.967 h. It also gave an AUC(0-inf) [24] of 525 ng·h/mL, a Cmax (Plasma [25]) of 735 ng/mL and a half-life [26] of 1.08 h.

For `CS(=O)(=O)c1ccc(N2CCN=C2c2cccc(F)c2)cc1`, the IC50 [1] was > 10 µM and the inhibition [2] was 0.7%.

In the case of `CC1CN(c2ccc(S(N)(=O)=O)cc2)C(c2ccc(F)cc2)=N1` (racemic), the IC50 [1] is reported as > 10 µM and the inhibition [2] is reported as 5.5%.

With `CS(=O)(=O)c1ccc(N2CCN=C2c2ccc(Cl)cc2)cc1` the IC50 [1] was 7.1 µM and the inhibition [2] was 3.2%.

In the case of `COc1cc(C2=NCCN2c2ccc(S(N)(=O)=O)cc2)ccc1F`, the IC50 [1] is reported as > 10 µM.

Work on `NS(=O)(=O)c1ccc(N2CCN=C2c2ccc(F)c(F)c2)cc1` yielded an IC50 [1] of 6.7 µM and an inhibition [2] of 6.6%.

`NS(=O)(=O)c1ccc(N2CCN=C2c2cccc(F)c2)cc1` showed an IC50 [1] of 7.2 µM and an inhibition [2] of -1.4%.

Work on `CS(=O)(=O)c1ccc(N2CCN=C2c2ccc(Cl)c(C(F)(F)F)c2)cc1` yielded an IC50 [1] of 3.6 µM and an inhibition [2] of 4.7%.

`NS(=O)(=O)c1ccc(N2CCN=C2c2ccc(F)cc2)cc1` showed an IC50 [1] of 6.9 µM and an inhibition [2] of 11.4%.
